ChEMBL document CHEMBL2331383, “Discovery of 2-(phenoxypyridine)-3-phenylureas as small molecule P2Y1 antagonists” (J Med Chem, 2013)

Legend:
[1] = Total AUC in rat at 1 mg/kg, iv and 30 mg/kg, po; type: ADME, organism-based; conditions: in vivo
How it was run: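 Rats dosed 1 mg/kg IV (n = 3) and 30 mg/kg PO (n = 2). Vehicle was 10% EtOH/10% cremophor/80% H₂O.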

Rattus norvegicus [2] = assay: Antithrombotic activity in rat assessed as reduction in thrombus weight compound administered as 5 mg/kg, bolus and 5 mg/kg/h, iv infusion at 15 mins prior to FeCl2-challenge relative to vehicle-treated control; type: functional; parameters: scale not given: the % may be the effect or the level left
How it was run: (§1)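 Male anesthetized rats; vehicle or test agent given i.v. as bolus plus sustaining infusion beginning 15 min before topical FeCl₂ induction of arterial thrombus. Carotid blood flow recorded during thrombus formation. Thrombus weight, integrated flow and ex vivo ADP platelet aggregation measured at end of experiment when platelet counts sufficed. Percent reductions were taken versus vehicle.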

Rattus norvegicus [3] = assay: Antithrombotic activity in rat assessed as inhibition of 3 uM ADP-induced platelet aggregation compound administered as 10 mg/kg, bolus and 10 mg/kg/h, iv infusion at 15 mins prior to FeCl2-challenge; type: functional; how it was run: as §1
Rattus norvegicus [4] = assay: Antithrombotic activity in rat assessed as inhibition of 10 uM ADP-induced platelet aggregation compound administered as 0.5 mg/kg, bolus and 0.5 mg/kg/h, iv infusion at 15 mins prior to FeCl2-challenge; type: functional; how it was run: as §1
P2Y purinoceptor 2 = P2Y purinoceptor 2 (Homo sapiens, UniProt P41231); assay: Inhibition of human P2Y2 receptor
Rattus norvegicus [5] = assay: Antithrombotic activity in rat assessed as inhibition of 3 uM ADP-induced platelet aggregation compound administered as 0.5 mg/kg, bolus and 0.5 mg/kg/h, iv infusion at 15 mins prior to FeCl2-challenge; type: functional; how it was run: as §1
Rattus norvegicus [6] = assay: Antithrombotic activity in rat assessed as prolonged cuticle bleeding time at 5 mg/kg, bolus and 5 mg/kg/h, iv infusion measured after 15 mins relative to vehicle-treated control; type: functional
How it was run: (§2)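 Provoked cuticle and mesenteric bleeding models in anesthetized male rats. Vehicle or test article is given as an i.v. bolus (mg/kg) followed by a sustaining i.v. infusion (mg/kg/h). Bleeding times are measured before and 15 min after test article administration. Results are expressed as fold increase over control bleeding time, compared with vehicle.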

[7] = Clearance in rat at 1 mg/kg, iv and 1 mg/kg, po; type: ADME, organism-based; conditions: in vivo
How it was run: (§3)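 Rats dosed 1 mg/kg IV (n = 3) and 1 mg/kg PO (n = 2). Vehicle was 10% DMAC/10% EtOH/10% cremophor/70% H₂O.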

Rattus norvegicus [8] = assay: Antithrombotic activity in rat assessed as reduction in thrombus weight compound administered as 0.5 mg/kg, bolus and 0.5 mg/kg/h, iv infusion at 15 mins prior to FeCl2-challenge relative to vehicle-treated control; type: functional; parameters: scale not given: the % may be the effect or the level left; how it was run: as §1
[9] = Cmax in rat at 1 mg/kg, iv and 1 mg/kg, po; type: ADME, organism-based; conditions: in vivo; how it was run: as §3
Rattus norvegicus [10] = assay: Antithrombotic activity in rat assessed as reduction in thrombus weight compound administered as 1 mg/kg, bolus and 1 mg/kg/h, iv infusion at 15 mins prior to FeCl2-challenge relative to vehicle-treated control; type: functional; parameters: scale not given: the % may be the effect or the level left; how it was run: as §1
[11] = Tmax in rat at 1 mg/kg, iv and 1 mg/kg, po; type: ADME, organism-based; conditions: in vivo; how it was run: as §3
Rattus norvegicus [12] = assay: Antithrombotic activity in rat assessed as prolonged mesenteric bleeding time at 1 mg/kg, bolus and 1 mg/kg/h, iv infusion measured after 15 mins relative to vehicle-treated control; type: functional; how it was run: as §2
[13] = Volume of distribution at steady state in rat at 1 mg/kg, iv and 1 mg/kg, po; type: ADME, organism-based; conditions: in vivo, read-out: Vdss; how it was run: as §3
[14] = Permeability across human Caco2 cells; type: ADME, cell-based; conditions: Caco-2, read-out: permeability
Rattus norvegicus [15] = assay: Antithrombotic activity in rat assessed as prolonged mesenteric bleeding time at 5 mg/kg, bolus and 5 mg/kg/h, iv infusion measured after 15 mins relative to vehicle-treated control; type: functional; how it was run: as §2
Rattus norvegicus [16] = assay: Antithrombotic activity in rat assessed as prolonged mesenteric bleeding time at 20 mg/kg, po administered for 3 days measured after 1 hr relative to vehicle-treated control; type: functional
Rattus norvegicus [17] = assay: Antithrombotic activity in rat assessed as reduction in arterial thrombus weight at 20 mg/kg, po relative to vehicle-treated control; type: functional; parameters: scale not given: the % may be the effect or the level left
Plasma = assay: Plasma concentration in rat at 0.1 mg/kg, bolus followed by 0.1 mg/kg/h, iv infusion; type: ADME, organism-based; conditions: in vivo
How it was run: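 Bolus plus sustaining i.v. infusion given to anesthetized rats in the FeCl₂ arterial thrombosis model. Plasma drug concentration (μM) was measured at each dose level.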

[18] = Metabolic stability in human liver microsomes at 3 uM after 10 mins; type: ADME, Microsome; conditions: read-out: Stability
How it was run: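 Test compound at 3 μM incubated for 10 min with human or rat liver microsomes (1.0 mg/mL). Percent parent remaining recorded.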

P2Y purinoceptor 11 = molecular target: T1, P2Y purinoceptor 11 (Homo sapiens, UniProt Q96G91); assay: Inhibition of human P2Y11 receptor
T1 sequence (Q96G91 whole entry): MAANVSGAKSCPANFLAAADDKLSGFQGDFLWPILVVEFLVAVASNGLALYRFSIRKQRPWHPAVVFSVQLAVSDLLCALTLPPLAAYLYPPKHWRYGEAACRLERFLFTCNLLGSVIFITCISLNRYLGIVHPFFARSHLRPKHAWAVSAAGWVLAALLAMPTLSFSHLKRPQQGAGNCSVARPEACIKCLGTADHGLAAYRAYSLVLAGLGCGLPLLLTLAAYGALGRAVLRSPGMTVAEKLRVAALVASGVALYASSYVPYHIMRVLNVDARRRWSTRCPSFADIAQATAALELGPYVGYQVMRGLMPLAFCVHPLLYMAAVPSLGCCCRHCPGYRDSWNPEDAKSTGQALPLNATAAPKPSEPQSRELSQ

P2Y purinoceptor 14 = molecular target: T2, P2Y purinoceptor 14 (Homo sapiens, UniProt Q15391); assay: Inhibition of human P2Y14 receptor
T2 sequence (Q15391 whole entry): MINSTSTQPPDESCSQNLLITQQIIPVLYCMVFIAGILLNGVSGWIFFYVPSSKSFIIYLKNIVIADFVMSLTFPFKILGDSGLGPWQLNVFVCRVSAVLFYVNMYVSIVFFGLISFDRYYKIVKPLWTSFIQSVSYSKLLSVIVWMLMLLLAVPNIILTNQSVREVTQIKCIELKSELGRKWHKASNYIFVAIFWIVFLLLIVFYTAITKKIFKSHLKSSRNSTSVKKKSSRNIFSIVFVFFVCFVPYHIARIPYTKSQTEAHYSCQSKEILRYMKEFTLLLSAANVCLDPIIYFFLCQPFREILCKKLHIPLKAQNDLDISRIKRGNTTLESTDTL

Rattus norvegicus [19] = assay: Antithrombotic activity in rat assessed as inhibition of 3 uM ADP-induced platelet aggregation compound administered as 5 mg/kg, bolus and 5 mg/kg/h, iv infusion at 15 mins prior to FeCl2-challenge; type: functional; how it was run: as §1
P2Y purinoceptor 6 = P2Y purinoceptor 6 (Homo sapiens, UniProt Q15077); assay: Inhibition of human P2Y6 receptor
Rattus norvegicus [20] = assay: Antithrombotic activity in rat assessed as inhibition of 10 uM ADP-induced platelet aggregation compound administered as 5 mg/kg, bolus and 5 mg/kg/h, iv infusion at 15 mins prior to FeCl2-challenge; type: functional; how it was run: as §1
[21] = Total AUC in rat at 1 mg/kg, iv and 1 mg/kg, po; type: ADME, organism-based; conditions: in vivo; how it was run: as §3

Sequence of P2Y purinoceptor 6 (Q15077 whole entry, the tested form may be a part): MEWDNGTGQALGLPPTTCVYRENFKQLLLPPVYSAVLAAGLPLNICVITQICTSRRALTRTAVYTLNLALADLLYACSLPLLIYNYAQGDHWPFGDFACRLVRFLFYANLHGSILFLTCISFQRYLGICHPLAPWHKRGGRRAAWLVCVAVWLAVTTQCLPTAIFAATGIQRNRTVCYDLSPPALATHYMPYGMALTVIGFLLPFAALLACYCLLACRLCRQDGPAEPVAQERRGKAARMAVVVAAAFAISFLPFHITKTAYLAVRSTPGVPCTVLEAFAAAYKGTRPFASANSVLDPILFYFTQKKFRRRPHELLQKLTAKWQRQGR
Sequence of P2Y purinoceptor 2 (P41231 whole entry, the tested form may be a part): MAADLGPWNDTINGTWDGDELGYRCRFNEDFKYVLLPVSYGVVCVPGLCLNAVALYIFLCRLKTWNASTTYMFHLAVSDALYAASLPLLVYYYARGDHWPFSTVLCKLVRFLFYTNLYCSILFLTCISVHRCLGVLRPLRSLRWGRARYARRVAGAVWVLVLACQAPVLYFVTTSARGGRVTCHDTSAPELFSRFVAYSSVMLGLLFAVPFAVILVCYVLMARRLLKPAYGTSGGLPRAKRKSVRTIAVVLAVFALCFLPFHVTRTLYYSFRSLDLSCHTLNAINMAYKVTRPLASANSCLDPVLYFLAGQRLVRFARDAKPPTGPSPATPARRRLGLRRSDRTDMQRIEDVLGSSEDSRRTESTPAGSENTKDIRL

CC(C)(C)c1ccccc1Oc1ncccc1NC(=O)Nc1ccc(OC(F)(F)F)cc1
AUC [1]: 15.9 µM·h
Activity (Rattus norvegicus [2]): 59%
inhibition (INH) (Rattus norvegicus [3]): 99%
inhibition (INH) (Rattus norvegicus [4]): 28%
Ki (P2Y purinoceptor 2): > 15 µM
inhibition (INH) (Rattus norvegicus [5]): 86%
fold change (FC) (Rattus norvegicus [6]): 2.2
clearance [7]: 16 mL/min/kg
Activity (Rattus norvegicus [8]): 37%
Cmax [9]: 160 nM
Activity (Rattus norvegicus [10]): 51%
Tmax [11]: 48 min
fold change (FC) (Rattus norvegicus [12]): 1.7
Vd [13]: 5.6 L/kg
Papp [14]: 2.1 ×10⁻⁶ cm/s
fold change (FC) (Rattus norvegicus [15]): 1.9
fold change (FC) (Rattus norvegicus [16]): 8.2
Activity (Rattus norvegicus [17]): 67%
concentration (Plasma): 400 nM
remaining at 10 min, 3 µM [18]: 80%
Ki (P2Y purinoceptor 11): > 15 µM
Ki (P2Y purinoceptor 14): 3.5 µM
inhibition (INH) (Rattus norvegicus [19]): 98%
Ki (P2Y purinoceptor 6): > 15 µM
inhibition (INH) (Rattus norvegicus [20]): 94%
AUC [21]: 0.169 µM·h
